Activity calls are given as the source filed them. No cut-off for these calls is given here.
Legend:
[1] = system: MOLT-4; assay: Cytotoxicity against human MOLT-4 assessed as growth inhibition at 10 uM by NCI protocol relative to control; assay type: functional; conditions: read-out: GI
In short: (§1)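 Run by NCI as a single-dose screen at 10 μM across the sixty-cell-line panel, which covers nine human tumour tissue types. The read-out is percent growth inhibition of treated cells relative to untreated cells.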

[2] = system: SR; assay: Cytotoxicity against human SR assessed as growth inhibition at 10 uM by NCI protocol relative to control; assay type: functional; conditions: read-out: GI
In short: (§2)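 Run by the NCI under its standard protocol: one dose of 10 μM against a sixty-line panel from nine human tumour tissues. Result given as percent growth inhibition of treated cells relative to untreated cells.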

[3] = system: EKVX; assay: Cytotoxicity against human EKVX assessed as growth inhibition at 10 uM by NCI protocol relative to control; assay type: functional; conditions: read-out: GI; in short: as §1
[4] = system: HOP-92; assay: Cytotoxicity against human HOP-92 assessed as growth inhibition at 10 uM by NCI protocol relative to control; assay type: functional; conditions: read-out: GI; in short: as §1
[5] = system: HCT-116; assay: Cytotoxicity against human HCT-116 assessed as growth inhibition at 10 uM by NCI protocol relative to control; assay type: functional; conditions: read-out: GI; in short: as §1
[6] = system: SF-539; assay: Cytotoxicity against human […] assessed as growth inhibition at 10 uM by NCI protocol relative to control; assay type: functional; conditions: read-out: GI; in short: as §1
[7] = system: MDA-MB-435; assay: Cytotoxicity against human MDA-MB-435 assessed as growth inhibition at 10 uM by NCI protocol relative to control; assay type: functional, cell-based; in short: as §1
[8] = system: UACC-62; assay: Cytotoxicity against human UACC-62 assessed as growth inhibition at 10 uM by NCI protocol relative to control; assay type: functional; conditions: read-out: GI; in short: as §2
[9] = system: IGROV-1; assay: Cytotoxicity against human IGROVI assessed as growth inhibition at 10 uM by NCI protocol relative to control; assay type: functional; conditions: read-out: GI; in short: as §1
[10] = system: 786-0; assay: Cytotoxicity against human 786-0 assessed as growth inhibition at 10 uM by NCI protocol relative to control; assay type: functional; conditions: read-out: GI; in short: as §1
[11] = system: A498; assay: Cytotoxicity against human A498 assessed as growth inhibition at 10 uM by NCI protocol relative to control; assay type: functional; conditions: read-out: GI; in short: as §1
[12] = system: CAKI-1; assay: Cytotoxicity against human Caki1 assessed as growth inhibition at 10 uM by NCI protocol relative to control; assay type: functional; conditions: read-out: GI; in short: as §1
[13] = system: UO-31; assay: Cytotoxicity against human UO31 assessed as growth inhibition at 10 uM by NCI protocol relative to control; assay type: functional; conditions: read-out: GI; in short: as §2
[14] = system: T47D; assay: Cytotoxicity against human T-47D assessed as growth inhibition at 10 uM by NCI protocol relative to control; assay type: functional; conditions: read-out: GI; in short: as §2
[15] = system: MDA-MB-468; assay: Cytotoxicity against human MDA-MB-468 assessed as growth inhibition at 10 uM by NCI protocol relative to control; assay type: functional; conditions: read-out: GI; in short: as §1
[16] = system: T47D; assay: Cytotoxicity against human T47D cells assessed as reduction in cell viability after 3 hrs by MTT assay
[17] = system: MCF10; assay: Cytotoxicity against human MCF10 cells assessed as reduction in cell viability after 3 hrs by MTT assay; conditions: MCF10, 3 h
[18] = system: T47D; assay: Induction of cell cycle arrest in human T47D cells assessed as increase in accumulation at G0/G1 phase after 24 hrs by propidium iodide/Annexin V staining based FACScan flow cytometry(reference value: 52.59%); assay type: functional
[19] = system: T47D; assay: Induction of cell cycle arrest in human T47D cells assessed as increase in accumulation at S phase after 24 hrs by propidium iodide/Annexin V staining based FACScan flow cytometry(reference value: 34.62%); assay type: functional
[20] = system: T47D; assay: Induction of cell cycle arrest in human T47D cells assessed as increase in accumulation at G2/M phase after 24 hrs by propidium iodide/Annexin V staining based FACScan flow cytometry(reference value: 12.79%); assay type: functional
[21] = system: T47D; assay: Induction of cell cycle arrest in human T47D cells assessed as increase in accumulation at pre G1 phase after 24 hrs by propidium iodide/Annexin V staining based FACScan flow cytometry(reference value: 2.61%); assay type: functional
[22] = system: T47D; assay: Induction of apoptosis in human T47D cells assessed as total apoptotic cells after 24 hrs by Annexin V-FITC/propidium iodide staining based flow cytometric analysis (reference value: 2.61 %); assay type: functional
[23] = system: T47D; assay: Induction of apoptosis in human T47D cells assessed as early apoptotic cells after 24 hrs by Annexin V-FITC/propidium iodide staining based flow cytometric analysis (reference value: 0.66 %); assay type: functional
[24] = system: T47D; assay: Induction of apoptosis in human T47D cells assessed as late apoptotic cells after 24 hrs by Annexin V-FITC/propidium iodide staining based flow cytometric analysis (reference value: 0.21 %); assay type: functional
[25] = system: T47D; assay: Induction of apoptosis in human T47D cells assessed as necrotic cells after 24 hrs by Annexin V-FITC/propidium iodide staining based flow cytometric analysis (reference value: 1.74%); assay type: functional

In the case of `O=C(CN1CCN(c2cc(=O)[nH]c3ccc(F)cc23)CC1)Nc1nc(-c2ccccc2)cs1`, the inhibition of growth at 10 µM [1] is reported as 13.3%, the inhibition of growth at 10 µM [2] is reported as 21.2% and the inhibition of growth at 10 µM [3] is reported as 14.6%. It also gave an inhibition of growth at 10 µM [4] of 10.9%, an inhibition of growth at 10 µM [5] of 16% and an inhibition of growth at 10 µM [6] of 13.3%. The “growth inhibition (GI)” value [7] was “inactive”, the inhibition of growth at 10 µM [8] was 14.4% and the inhibition of growth at 10 µM [9] was 16.1%. For the same compound, the inhibition of growth at 10 µM [10] was 10.3%, the inhibition of growth at 10 µM [11] was 27.9% and the inhibition of growth at 10 µM [12] was 17.4%. It also gave an inhibition of growth at 10 µM [13] of 24.2%, an inhibition of growth at 10 µM [14] of 29.6% and an inhibition of growth at 10 µM [15] of 12.5%. For the same compound, the IC50 [16] was 7.2 µM, the IC50 [17] was 39.4 µM and the Activity [18] was 41.31%. It also gave an Activity [19] of 52.39%, an Activity [20] of 6.3% and an Activity [21] of 43.05%. For the same compound, the Activity [22] was 43.05%, the Activity [23] was 2.31% and the Activity [24] was 27.88%. For the same compound, the Activity [25] was 12.86%.

From ChEMBL document CHEMBL4819122, “Novel 4-(piperazin-1-yl)quinolin-2(1H)-one bearing thiazoles with antiproliferative activity through VEGFR-2-TK inhibition” (Bioorg Med Chem, 2021)
